Experimental data published in ChEMBL document CHEMBL1124711, “Design and synthesis of 14 alpha-methyl-15-aza-D-homosterols as novel antimycotics” (1990).
Converted amounts (≈) assume the structure as drawn.

Key:
Mus musculus [1] = assay: The number of survivors/total infected at day 14 was determined after (ip) administration of 2 mg/kg in Candida albicans infected mice; 4/10; assay type: functional
Candida albicans [2] = assay: Minimum fungicidal concentration was determined against Candida albicans 3153A strain; assay type: functional
Method in brief: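 Fungicidal endpoint: lowest drug concentration whose subcultures were negative or grew fewer than three colonies.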

Candida albicans [3] = assay: Minimum inhibitory concentration was determined against Candida albicans 3153A strain; assay type: functional
Mus musculus [4] = assay: The number of survivors/total infected at day 14 was determined after (ip) administration of 2 mg/kg in Candida albicans infected mice; 6/10; assay type: functional
Mus musculus [5] = assay: The number of survivors/total infected at day 14 was determined after (ip) administration of 1 mg/kg in Candida albicans infected mice; 10/10
[6] = Candida albicans, read-out: MFC
[7] = Candida albicans, read-out: MIC

CC(C)CCC[C@@H](C)C1CCN[C@@]2(C)C3=C(CC[C@]12C)[C@@]1(C)CC[C@H](O)CC1CC3 (stereo partly drawn)
No. of survivors (Mus musculus [1]): 4 | MFC (Candida albicans [2]): 6.3 µg/mL (≈ 15.2 µM) | MFC (Candida albicans [2]; [6]): 6.3 µg/mL (≈ 15.2 µM) | MIC (Candida albicans [3]): 3.1 µg/mL (≈ 7.46 µM) | MIC (Candida albicans [3]; [7]): 3.1 µg/mL (≈ 7.46 µM)

CC(C)[C@@H](C)/C=C/[C@@H](C)C1CCN[C@@]2(C)C3=CCC4C(C)(C)[C@@H](O)CC[C@]4(C)C3CC[C@]12C (stereo partly drawn)
MFC (Candida albicans [2]): 6.3 µg/mL (≈ 13.8 µM) | MFC (Candida albicans [2]; [6]): 6.3 µg/mL (≈ 13.8 µM) | MIC (Candida albicans [3]): 1.6 µg/mL (≈ 3.51 µM) | MIC (Candida albicans [3]; [7]): 1.6 µg/mL (≈ 3.51 µM)

CC(C)CCC[C@@H](C)C1CC(=O)N[C@@]2(C)C3=CCC4C[C@@H](O)CC[C@]4(C)C3CC[C@]12C (stereo partly drawn)
MIC (Candida albicans [3]; [7]): > 100 µg/mL

CC(C)[C@@H](C)/C=C/[C@@H](C)C1CCN[C@@]2(C)C3=CCC4C[C@@H](O)CC[C@]4(C)C3CC[C@]12C (stereo partly drawn)
MFC (Candida albicans [2]): 6.3 µg/mL (≈ 14.7 µM) | MFC (Candida albicans [2]; [6]): 6.3 µg/mL (≈ 14.7 µM) | MIC (Candida albicans [3]): 0.8 µg/mL (≈ 1.87 µM) | MIC (Candida albicans [3]; [7]): 0.8 µg/mL (≈ 1.87 µM)

CC(C)CCC[C@@H](C)C1CCN[C@@]2(C)C3=CCC4C[C@@H](O)CC[C@]4(C)C3CC[C@]12C (stereo partly drawn)
MFC (Candida albicans [2]): 6.3 µg/mL (≈ 15.2 µM) | MFC (Candida albicans [2]; [6]): 6.3 µg/mL (≈ 15.2 µM) | No. of survivors (Mus musculus [4]): 6 | MIC (Candida albicans [3]): 1.6 µg/mL (≈ 3.85 µM) | MIC (Candida albicans [3]; [7]): 1.6 µg/mL (≈ 3.85 µM)

CC(C)CCC[C@@H](C)C1CCN[C@@]2(C)C3=CCC4C(C)(C)[C@@H](O)CC[C@]4(C)C3CC[C@]12C (stereo partly drawn)
MFC (Candida albicans [2]): 3.1 µg/mL (≈ 6.99 µM) | MFC (Candida albicans [2]; [6]): 3.1 µg/mL (≈ 6.99 µM) | MIC (Candida albicans [3]): 1.6 µg/mL (≈ 3.61 µM) | MIC (Candida albicans [3]; [7]): 1.6 µg/mL (≈ 3.61 µM)

C[C@@H]1[C@H](O)[C@@H](C)/C=C/C=C/C=C/C=C/C=C/C=C/C=C/[C@H](O[C@@H]2O[C@H](C)[C@@H](O)[C@H](N)[C@@H]2O)C[C@@H]2O[C@](O)(C[C@@H](O)C[C@@H](O)[C@H](O)CC[C@@H](O)C[C@@H](O)CC(=O)O[C@H]1C)C[C@H](O)[C@H]2C(=O)O [AMPHOTERICIN B]
No. of survivors (Mus musculus [5]): 10 | MIC (Candida albicans [3]): 0.16 µg/mL (≈ 0.173 µM) | MIC (Candida albicans [3]; [7]): 0.16 µg/mL (≈ 0.173 µM)

OC(Cn1cncn1)(Cn1cncn1)c1ccc(F)cc1F [FLUCONAZOLE]
MIC (Candida albicans [3]): 0.8 µg/mL (≈ 2.61 µM) | MIC (Candida albicans [3]; [7]): 0.8 µg/mL (≈ 2.61 µM)
